TAAR1 antagonist – human TAAR1 antagonists, primary screen, Fluo-8 calcium fluorescence, CHO RD-HGA16 cells; Trace amine-associated receptor 1 (Homo sapiens), Q96RJ0; AID 624466, 2012; inhibition, % at 3 µM; hit rate 1.5% among 360,000; antagonist;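 active means inhibition above a per-plate cutoff, the mean inhibition of test compounds on that plate plus 3 SD, cut at about 49% in these data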;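 further: 0% = DMSO plus EC80 beta-PEA response and 100% = DMSO alone without agonist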
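Test system: RD-HGA16 CHO cells with stable hTAAR1 and Gα16 / Probe or stimulus: EC80 β-phenethylamine stimulus / Times: seeding 17-24 h prior, 75-min 37 °C, 30-min RT dye loading / Detection: Fluo-8 calcium-sensitive fluorescence / Read-out basis: % inhibition scaled between DMSO and EC80 PEA controls / Repeats: singlicate, one well per test compound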
GalR3 antag – GalR3 antagonists in HEK293 cells, primary screen, cell-based, fluorescence readout; Galanin receptor type 3 (Homo sapiens), O60755; HEK293 GalR3-CNG cAMP membrane potential fluorescence; galR3 body fused to GalR1 C-terminus; inhibition, % at 3 µM; hit rate 0.44% among 360,000; AID 651719, 2012;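 active means inhibition above the screen-wide average plus 3 SD, cut at about 13% in these data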;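 further: forskolin and galanin both at EC90 stimulate the cells; cAMP rise reported by CNG channel membrane potential dye signal; 0% = forskolin plus galanin with DMSO and 100% = forskolin alone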
Target sequence (O60755 1-299 limits assumed): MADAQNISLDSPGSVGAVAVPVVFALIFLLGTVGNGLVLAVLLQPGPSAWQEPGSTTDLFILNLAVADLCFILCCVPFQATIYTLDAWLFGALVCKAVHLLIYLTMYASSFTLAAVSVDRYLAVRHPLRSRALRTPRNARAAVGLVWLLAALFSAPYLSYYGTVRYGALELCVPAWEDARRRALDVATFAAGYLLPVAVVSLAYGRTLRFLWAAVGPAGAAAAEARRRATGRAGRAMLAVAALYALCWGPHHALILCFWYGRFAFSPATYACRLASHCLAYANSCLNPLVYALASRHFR
OX1R antag-1 – OX1R (HCRTR1) antagonists, primary screen, fluorescence, CHO/OX1R cells, Fluo-8 calcium, orexin A. Orexin/Hypocretin receptor type 1 (Homo sapiens), O43613. inhibition, % at 5 µM. AID 434989, 2010. Fluo-8 calcium fluorescence. hit rate 0.43% among 330,000;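 active means inhibition above its plate's threshold, mean inhibition of all tested compounds on the plate plus 3 SD, cut at about 37% in these data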;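 further: 0% = orexin A challenge wells and 100% = SB-334867-A antagonist wells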
Target sequence (O43613 whole entry, looked up): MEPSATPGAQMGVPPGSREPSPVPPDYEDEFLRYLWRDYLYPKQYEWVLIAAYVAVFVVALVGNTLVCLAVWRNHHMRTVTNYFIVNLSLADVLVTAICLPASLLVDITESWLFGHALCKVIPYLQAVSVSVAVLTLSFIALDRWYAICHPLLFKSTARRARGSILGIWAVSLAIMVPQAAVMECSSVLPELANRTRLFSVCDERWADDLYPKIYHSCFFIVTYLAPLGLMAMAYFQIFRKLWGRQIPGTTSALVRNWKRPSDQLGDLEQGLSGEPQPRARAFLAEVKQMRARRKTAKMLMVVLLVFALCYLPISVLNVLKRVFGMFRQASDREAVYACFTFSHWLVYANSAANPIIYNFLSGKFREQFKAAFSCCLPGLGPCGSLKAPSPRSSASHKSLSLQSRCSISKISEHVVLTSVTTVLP
OX1R antag-2 – antagonists of human orexin 1 receptor (OX1R); inhibition, % at 6.6 µM; OX1R-expressing cells, FRET antagonist read-out; hit rate 1.8% among 330,000; in the data active means inhibition mostly above about 38%, no sharp cut-off; inactive means mostly below about 40%;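 further: 0% = agonist challenge alone and 100% = reference antagonist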
CHO parental Ca – ATP-evoked calcium signal inhibitors, parental CHO, primary screen, counter-screen for OX1R antagonist project, cell-based, fluorescence, Fluo-8 calcium dye; parental CHO-K1, ATP-induced calcium, Fluo-8 fluorescence; inhibition, % at 5.6 µM; hit rate 0.63% among 330,000;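 active means inhibition above that plate's mean sample inhibition plus 3 SD, cut at about 26% in these data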;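 further: 0% = ATP-challenged DMSO wells and 100% = DMSO wells without ATP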
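Test system: parental CHO cells; detection: calcium-sensitive Fluo-8 fluorescence; evaluation: percent inhibition of calcium signal; also added: ATP as calcium-mobilizing challenge; repeats: one well per compound; control set: ATP-challenged DMSO wells low, unchallenged DMSO wells high; compound: single nominal dose of 5.6 µM per compound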
TAAR1 ag – human TAAR1 agonists, primary screen, Fluo-8 calcium fluorescence, CHO RD-HGA16 cells; Trace amine-associated receptor 1 (Homo sapiens), Q96RJ0; activation, % at 3 µM; AID 624467, 2012; vehicle wells 0%, saturating PEA agonist 100%; hit rate 0.99% among 360,000;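 active means activation above the mean activation of all test compounds in the run plus 3 SD, cut at about 38% in these data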
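System: CHO-derived RD-HGA16 cells with stable Gα16 and human TAAR1. Times: 17-24 h plating, Fluo-8 75 min 37 °C, 30 min RT. Measured by: calcium-sensitive Fluo-8 signal, excitation 470-495, emission 515-575 nm. Read-out basis: % activation relative to PEA EC100 response. Control set: DMSO and PEA EC100. Repeats: no replicates (n 1).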
Numbers without * were called inactive; / = no result shown. This is a sample that favours compounds with a hit; in the whole collection about 4.3% have one here.

SMILES | TAAR1 antagonist | GalR3 antag | OX1R antag-1 | OX1R antag-2 | CHO parental Ca | TAAR1 ag
COc1ccccc1Nc1nc(N)nc(CSc2nc(C)cc(C)n2)n1 | 2 | -6 | -13 | 11 | -16 | 12
COCc1cc(N2CCN(C(=O)OC(C)(C)C)C[C@@H]2C)ccc1N1CCS(=O)(=O)CC1 | 9 | -2 | / | / | / | 5
CCOc1ccc(N2C(=O)CC(SCCN)C2=O)cc1 (stereo not drawn) | -9 | -1 | -17 | 8 | -7 | 4
COc1ccccc1CNC(=O)c1cc(-c2ccccc2C)nn1CC1CC(c2cccnc2)=NO1 (stereo not drawn) | 37 | -3 | -3 | 5 | -21 | 14
Cc1ccc(CN2CCC[C@]3(N[C@H](c4ccc(C)cc4)[C@@H]4C(=O)N(C)C(=O)[C@@H]43)C2=O)cc1 | -12 | -6 | / | / | / | 1
Nc1c(Cl)cc(-c2cn(CCC(=O)O)c(-c3ccncc3)n2)cc1Cl | -6 | -4 | 1 | 24 | 4 | 6
CC(C)C[C@@H]1COc2cc(N(C)CCO)ccc2S(=O)(=O)N1 | 8 | -5 | / | / | / | 0
O=C1c2cccc3cc([N+](=O)[O-])cc(c23)C(=O)N1CC1CCCO1 (stereo not drawn) | -13 | -4 | -22 | 60* | -4 | 0
O=C1N=c2ccccc2=C1c1sc(=S)n(NC(=O)c2cccc(O)c2)c1O | 51* | -5 | / | / | / | 18
CN(c1ccc(C(=O)N2CCCCC2)cc1)S(=O)(=O)c1ccccc1 | 7 | -4 | 42* | 59 | 38* | 10
COC(=O)[C@]12C[C@H](CC(=O)NCC34CC5CC(CC(C5)C3)C4)C(=O)N(Cc3ccccc3)C1=C[C@H](C(C)(C)C)O[C@@H]2C | -38 | -4 | / | / | / | 0
C=CCOC(=O)C1=C[C@@H](c2ccc(C(F)(F)F)cc2)[C@H](CCCO)[C@@H](OCC)O1 | 6 | -6 | -46 | 41 | -16 | 7
CN(CCO)S(=O)(=O)c1ccc2c(c1)C(=NNC(N)=O)c1cc(S(=O)(=O)N(C)CCO)ccc1-2 | -29 | -2 | 8 | 20 | 0 | 0
CCc1nnc(N/N=C\c2ccc(OC(C)=O)c(OC)c2)n1N | -9 | -9 | -5 | 44* | -14 | 2
C[C@H](NC(=O)[C@@H]1CCCN1C(=O)[C@@H]1CCCN1C(=O)OC(C)(C)C)c1ccccc1 | 7 | 0 | / | / | / | 0
CC(=O)Nc1cc(-c2cccc(N)c2)cn2c(-c3ccccc3)cnc12 | 28 | -7 | / | / | / | 0
C[C@@H]1COc2cccc(NCCO)c2S(=O)(=O)N1 | -22 | -4 | / | / | / | 1
OCCCc1nc2n(n1)C(c1cccs1)C=C(c1ccc(Br)cc1)N2 (stereo not drawn) | / | / | 30 | 17 | 39* | /
CC(C)(C)N1C(=O)c2ccccc2NC(=O)C1C(=O)Nc1ccc2c(c1)OCCO2 (stereo not drawn) | -8 | -6 | / | / | / | 3
CCOC(=O)c1ccc(S(=O)(=O)Nc2ccccc2-c2nnn(CC)n2)cc1 | 53* | -3 | / | / | / | 4
O=C1c2cccc3c([N+](=O)[O-])ccc(c23)C(=O)N1Cc1cccnc1 | 21 | 30* | / | / | / | 7
O=C(CNC(=O)c1cc(Cl)nc2ccccc12)Nc1ccccc1Br | 6 | 0 | -4 | 5 | -8 | 11
Cc1nn(-c2ccccc2)c(C)c1NC(=O)COC(=O)c1ccc(Cl)c(S(N)(=O)=O)c1 | 53* | 1 | -2 | 20 | -11 | 13
COc1cccc(C(C)(O)c2nc(-c3ccccc3)cs2)c1 (stereo not drawn) | 1 | -7 | / | / | / | 1
CCOc1ccccc1NC(=O)c1ccc(CN2CCc3ccccc3C2)cc1 | 4 | -8 | -40 | -2 | -28 | 2
SMILES | TAAR1 antagonist | GalR3 antag | OX1R antag-1 | OX1R antag-2 | CHO parental Ca | TAAR1 ag
CC(C)CC(=O)Nc1ccc(C(=O)COC(=O)CN2C(=O)NC3(CCCCC3C)C2=O)cc1 (stereo not drawn) | -4 | -2 | / | / | / | 6
CC(C)C(=O)N1CCN(c2ccc(NC(=O)c3ccc([N+](=O)[O-])o3)cc2Cl)CC1 | 27 | -2 | / | / | / | 17
CNC(=O)COC(=O)c1ccc2c(c1)S(=O)(=O)c1ccccc1C2=O | 17 | -2 | -8 | 74* | -12 | -2
CCOC(=O)c1c(C)[nH]c(C)c1C(=O)CSc1nc2ccccc2n1CC | 49* | 1 | 4 | 54 | -13 | 15
O=C(O)C1=CC[C@@H](c2ccc(Cl)cc2)N(S(=O)(=O)c2ccc(Cl)cc2)[C@H]1c1ccc(Br)cc1 | 52* | -8 | 24 | 25 | 3 | 0
COc1ccc(-c2cc(C(F)(F)F)nc(N)n2)cc1 | 4 | -4 | -11 | 15 | 7 | -2
O=P(CCO)(c1ccccc1)c1ccccc1 | -6 | -1 | -27 | 17 | -10 | 7
O=C(COc1ccccc1)Nc1cccc(-c2ccc(N3CCOCC3)nn2)c1 | 49* | 0 | -35 | 7 | -4 | 10
COC(=O)[C@@]1(Sc2ccc(C)cc2)CC(=O)N(c2ccc3c(ccn3C)c2)[C@@H]1c1ccccc1 | 55* | -5 | / | / | / | 3
Cc1sc2nc3ccc(N4CCCC4)nn3c(=O)c2c1C | -10 | -2 | -15 | 48* | 1 | 1
CC(=O)Nc1cc(-c2cccnc2)cn2c(-c3cccc(C(F)(F)F)c3)cnc12 | 4 | -4 | / | / | / | -1
C=C1N(C)c2cc([N+](=O)[O-])c(N)cc2C1(C)C | 1 | -5 | -22 | 56* | -8 | 11
Nc1nc(N=Nc2ccc(O)cc2)cc(=O)[nH]1 | -11 | -5 | / | / | / | 2
CCOc1ccccc1NC(=O)C1CCCCN1S(=O)(=O)c1ccccc1 (stereo not drawn) | 4 | -2 | 33 | 53* | -25 | 0
CC(=O)NCCNC(=O)Cn1nnc(-c2ccccc2)c1COc1ccc2ccccc2c1 | 20 | -7 | / | / | / | 2
O=C(Nc1ncc([N+](=O)[O-])s1)c1ccccc1Br | 16 | -1 | -2 | 43* | 4 | 8
COc1ccc(C(=O)NCCCNc2nc3cc(C)cc(C)c3cc2C#N)cc1 | -16 | 7 | / | / | / | -3
O=c1c(-c2ccccc2)cocc1-c1ccccc1 | 2 | -2 | / | / | / | 0
CC(C)(C)C(=O)NCCCc1nc2ccccc2n1CCCOc1ccc(Cl)cc1 | 66* | -2 | -9 | 8 | 2 | 19
